# Test results taken from ChEMBL document CHEMBL5724801, “EUbOPEN Chemogenomics Library - Multiplex” (2024).
# Several values for one entry are separate records, joined by “and”; a condition that tells them apart may be missing. Equal values may be shown once.
# Tested on: U2OS
# Assay: Multiplex assay against U2OS
# Format: toxicity, cell-based
# Conditions: human
# In short: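 At seeding, live cells were stained with Hoechst33342, BioTracker Green Microtubule Cytoskeleton Dye, MitoTracker Red and Annexin V Alexa Fluor 680. After compound addition they were imaged on a CQ1 microscope at 37°C and 5% CO2, and CellPathfinder machine-learning gating sorted them into Hoechst high-intensity objects or normal cells, with normal cells further split into healthy, pyknosed or fragmented nuclei and pyknosed cells into mitotic or apoptotic. Tubulin, mitochondrial-mass and membrane-permeability phenotypes are given as per cents of cells with healthy nuclei.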
# [1] = 12 h, 1 µM, compound concentration 1 uM
# [2] = 12 h, 10 µM, compound concentration 10 uM
# [3] = 24 h, 1 µM, compound concentration 1 uM
# [4] = 24 h, 10 µM, compound concentration 10 uM
# [5] = 48 h, 1 µM, compound concentration 1 uM
# [6] = 48 h, 10 µM, compound concentration 10 uM
smiles,measurement,setting,value
CN1CCN(c2cc(-c3ccccc3)nc(N)n2)CC1,Population Apoptotic (%),[1],80% and 62%
same,Population Fragmented Nuclei (%),[1],32% and 17%
same,Population Healthy Nuclei (%),[1],61% and 76%
same,Population Hoechst High Intensity Objects (%),[1],2% and 1%
same,Population Membrane Permeable-Phenotype (%),[1],5% and 7%
same,Population Mitochondria Different-Phenotype (%),[1],2% and 5%
same,Population Mitotic Cells (%),[1],20% and 37%
same,Population Normal (%),[1],97% and 98%
same,Population Pyknosed Nuclei (%),[1],6% and 5%
same,Population Tubulin-Different-Phenotype (%),[1],2% and 11%
same,Total Cell Count,[1],235 and 141
same,Population Apoptotic (%),[2],86% and 73%
same,Population Healthy Nuclei (%),[2],63% and 80%
same,Population Hoechst High Intensity Objects (%),[2],0% and 1%
same,Population Membrane Permeable-Phenotype (%),[2],5% and 10%
same,Population Mitochondria Different-Phenotype (%),[2],3%
same,Population Mitotic Cells (%),[2],13% and 26%
same,Population Normal (%),[2],99% and 98%
same,Population Pyknosed Nuclei (%),[2],6% and 10%
same,Population Tubulin-Different-Phenotype (%),[2],3% and 7%
same,Total Cell Count,[2],252 and 139
same,Population Apoptotic (%),[3],86% and 80%
same,Population Fragmented Nuclei (%),[3],25% and 21%
same,Population Healthy Nuclei (%),[3],65% and 73%
same,Population Hoechst High Intensity Objects (%),[3],1%
same,Population Membrane Permeable-Phenotype (%),[3],7% and 6%
same,Population Mitochondria Different-Phenotype (%),[3],1%
same,Population Mitotic Cells (%),[3],13% and 20%
same,Population Normal (%),[3],98%
same,Population Pyknosed Nuclei (%),[3],8% and 5%
same,Population Tubulin-Different-Phenotype (%),[3],4% and 9%
same,Total Cell Count,[3],278 and 177
same,Population Apoptotic (%),[4],100% and 81%
same,Population Fragmented Nuclei (%),[4],23% and 12%
same,Population Healthy Nuclei (%),[4],69% and 80%
same,Population Hoechst High Intensity Objects (%),[4],1% and 2%
same,Population Membrane Permeable-Phenotype (%),[4],9% and 4%
same,Population Mitochondria Different-Phenotype (%),[4],3% and 4%
same,Population Mitotic Cells (%),[4],0% and 18%
same,Population Normal (%),[4],98% and 97%
same,Population Pyknosed Nuclei (%),[4],6%
same,Population Tubulin-Different-Phenotype (%),[4],7% and 2%
same,Total Cell Count,[4],287 and 166
same,Population Apoptotic (%),[5],83% and 69%
same,Population Fragmented Nuclei (%),[5],21% and 19%
same,Population Healthy Nuclei (%),[5],69% and 75%
same,Population Hoechst High Intensity Objects (%),[5],2% and 3%
same,Population Membrane Permeable-Phenotype (%),[5],5%
same,Population Mitochondria Different-Phenotype (%),[5],1% and 2%
same,Population Mitotic Cells (%),[5],16% and 30%
same,Population Normal (%),[5],97% and 96%
same,Population Pyknosed Nuclei (%),[5],9% and 5%
same,Population Tubulin-Different-Phenotype (%),[5],2% and 7%
same,Total Cell Count,[5],409 and 267
same,Population Apoptotic (%),[6],100% and 88%
same,Population Fragmented Nuclei (%),[6],19% and 11%
same,Population Healthy Nuclei (%),[6],71% and 78%
same,Population Hoechst High Intensity Objects (%),[6],1%
same,Population Membrane Permeable-Phenotype (%),[6],5% and 2%
same,Population Mitochondria Different-Phenotype (%),[6],3%
same,Population Mitotic Cells (%),[6],0% and 12%
same,Population Normal (%),[6],98%
same,Population Pyknosed Nuclei (%),[6],8% and 10%
same,Population Tubulin-Different-Phenotype (%),[6],6% and 1%
same,Total Cell Count,[6],420 and 254
COc1cc(/C=C(\C#N)C(=O)Nc2nnc(C(F)(F)F)s2)ccc1OCc1ccc(C(F)(F)F)cc1C(F)(F)F,Population Apoptotic (%),[1],22.22% and 38.1%
same,Population Fragmented Nuclei (%),[1],1.99% and 4.9%
same,Population Healthy Nuclei (%),[1],89.05% and 80.42%
same,Population Hoechst High Intensity Objects (%),[1],0%
same,Population Membrane Permeable-Phenotype (%),[1],0.84% and 2.61%
same,Population Mitochondria Different-Phenotype (%),[1],0.28% and 6.09%
same,Population Mitotic Cells (%),[1],77.78% and 61.9%
same,Population Normal (%),[1],100%
same,Population Pyknosed Nuclei (%),[1],8.96% and 14.69%
same,Population Tubulin-Different-Phenotype (%),[1],0.56% and 0%
same,Total Cell Count,[1],402 and 143
same,Population Apoptotic (%),[2],36.59% and 47.06%
same,Population Fragmented Nuclei (%),[2],1.77% and 5.29%
same,Population Healthy Nuclei (%),[2],87.88% and 85.71%
same,Population Hoechst High Intensity Objects (%),[2],0%
same,Population Membrane Permeable-Phenotype (%),[2],0.57% and 6.17%
same,Population Mitochondria Different-Phenotype (%),[2],0.29% and 3.09%
same,Population Mitotic Cells (%),[2],63.41% and 52.94%
same,Population Normal (%),[2],100%
same,Population Pyknosed Nuclei (%),[2],10.35% and 8.99%
same,Population Tubulin-Different-Phenotype (%),[2],1.72% and 0%
same,Total Cell Count,[2],396 and 189
same,Population Apoptotic (%),[3],43.86% and 43.48%
same,Population Fragmented Nuclei (%),[3],1.6% and 6.28%
same,Population Healthy Nuclei (%),[3],88.24% and 81.68%
same,Population Hoechst High Intensity Objects (%),[3],0%
same,Population Membrane Permeable-Phenotype (%),[3],0.81% and 3.85%
same,Population Mitochondria Different-Phenotype (%),[3],0% and 5.13%
same,Population Mitotic Cells (%),[3],56.14% and 56.52%
same,Population Normal (%),[3],100%
same,Population Pyknosed Nuclei (%),[3],10.16% and 12.04%
same,Population Tubulin-Different-Phenotype (%),[3],0.81% and 0.64%
same,Total Cell Count,[3],561 and 191
same,Population Apoptotic (%),[4],52.08% and 57.69%
same,Population Fragmented Nuclei (%),[4],0.74% and 3.08%
same,Population Healthy Nuclei (%),[4],90.41% and 85.46%
same,Population Hoechst High Intensity Objects (%),[4],0%
same,Population Membrane Permeable-Phenotype (%),[4],1.43% and 7.22%
same,Population Mitochondria Different-Phenotype (%),[4],0% and 1.03%
same,Population Mitotic Cells (%),[4],47.92% and 42.31%
same,Population Normal (%),[4],100%
same,Population Pyknosed Nuclei (%),[4],8.86% and 11.45%
same,Population Tubulin-Different-Phenotype (%),[4],1.43% and 0.52%
same,Total Cell Count,[4],542 and 227
same,Population Apoptotic (%),[5],46.05% and 40.48%
same,Population Fragmented Nuclei (%),[5],3.37% and 3.16%
same,Population Healthy Nuclei (%),[5],89.31% and 83.54%
same,Population Hoechst High Intensity Objects (%),[5],0%
same,Population Membrane Permeable-Phenotype (%),[5],1.29% and 1.14%
same,Population Mitochondria Different-Phenotype (%),[5],0.11% and 2.65%
same,Population Mitotic Cells (%),[5],53.95% and 59.52%
same,Population Normal (%),[5],100%
same,Population Pyknosed Nuclei (%),[5],7.32% and 13.29%
same,Population Tubulin-Different-Phenotype (%),[5],0.32% and 0%
same,Population Apoptotic (%),[6],40% and 47.5%
same,Population Fragmented Nuclei (%),[6],2.52% and 1.99%
same,Population Healthy Nuclei (%),[6],89.1% and 88.09%
same,Population Hoechst High Intensity Objects (%),[6],0%
same,Population Membrane Permeable-Phenotype (%),[6],0.47% and 3.66%
same,Population Mitochondria Different-Phenotype (%),[6],0% and 0.85%
same,Population Mitotic Cells (%),[6],60% and 52.5%
same,Population Normal (%),[6],100%
same,Population Pyknosed Nuclei (%),[6],8.39% and 9.93%
same,Population Tubulin-Different-Phenotype (%),[6],0.82% and 1.13%
same,Total Cell Count,[6],954 and 403
